Experimental data as given in ChEMBL document CHEMBL5678805, “Intermittent administration of MEK inhibitor GDC-0973 plus PI3K inhibitor GDC-0941 triggers robust apoptosis and tumor growth inhibition” (Cancer Res, 2012).
Active and inactive are the calls of the source. The calls are words filed in the database; no cut-off is given here.

Key:
[1] = molecular target: Serine/threonine-protein kinase B-raf (Homo sapiens, UniProt P15056, V600E); assay: Inhibition of B-RAF V600E (unknown origin)
[2] = molecular target: Cyclin-dependent kinase 2/cyclin E1 (Homo sapiens, UniProt P24941); assay: Inhibition of CDK2/cyclinE (unknown origin); type: protein-complex assay
[3] = molecular target: RAF proto-oncogene serine/threonine-protein kinase (Homo sapiens, UniProt P04049); assay: Inhibition of cRAF (unknown origin)
RAF proto-oncogene serine/threonine-protein kinase, sequence (P04049 whole entry): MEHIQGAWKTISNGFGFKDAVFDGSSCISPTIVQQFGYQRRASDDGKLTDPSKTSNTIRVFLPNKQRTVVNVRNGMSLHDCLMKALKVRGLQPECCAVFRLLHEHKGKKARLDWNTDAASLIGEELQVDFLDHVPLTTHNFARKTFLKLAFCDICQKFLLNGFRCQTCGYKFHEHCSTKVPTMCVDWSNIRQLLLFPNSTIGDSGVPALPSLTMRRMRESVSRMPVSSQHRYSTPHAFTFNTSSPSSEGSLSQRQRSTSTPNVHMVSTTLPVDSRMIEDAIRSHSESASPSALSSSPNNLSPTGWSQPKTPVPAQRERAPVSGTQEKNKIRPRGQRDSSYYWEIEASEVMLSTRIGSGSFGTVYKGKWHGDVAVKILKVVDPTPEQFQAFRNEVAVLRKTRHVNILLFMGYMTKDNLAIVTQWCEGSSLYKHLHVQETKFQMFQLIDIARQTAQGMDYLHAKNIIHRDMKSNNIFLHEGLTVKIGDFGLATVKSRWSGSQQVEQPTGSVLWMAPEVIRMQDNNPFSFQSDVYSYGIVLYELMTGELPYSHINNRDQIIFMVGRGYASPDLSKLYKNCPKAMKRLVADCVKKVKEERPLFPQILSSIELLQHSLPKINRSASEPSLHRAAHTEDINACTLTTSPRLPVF

[4] = molecular target: Tyrosine-protein kinase JAK2 (Homo sapiens, UniProt O60674); assay: Inhibition of JAK2 (unknown origin)
Tyrosine-protein kinase JAK2, sequence (O60674 whole entry): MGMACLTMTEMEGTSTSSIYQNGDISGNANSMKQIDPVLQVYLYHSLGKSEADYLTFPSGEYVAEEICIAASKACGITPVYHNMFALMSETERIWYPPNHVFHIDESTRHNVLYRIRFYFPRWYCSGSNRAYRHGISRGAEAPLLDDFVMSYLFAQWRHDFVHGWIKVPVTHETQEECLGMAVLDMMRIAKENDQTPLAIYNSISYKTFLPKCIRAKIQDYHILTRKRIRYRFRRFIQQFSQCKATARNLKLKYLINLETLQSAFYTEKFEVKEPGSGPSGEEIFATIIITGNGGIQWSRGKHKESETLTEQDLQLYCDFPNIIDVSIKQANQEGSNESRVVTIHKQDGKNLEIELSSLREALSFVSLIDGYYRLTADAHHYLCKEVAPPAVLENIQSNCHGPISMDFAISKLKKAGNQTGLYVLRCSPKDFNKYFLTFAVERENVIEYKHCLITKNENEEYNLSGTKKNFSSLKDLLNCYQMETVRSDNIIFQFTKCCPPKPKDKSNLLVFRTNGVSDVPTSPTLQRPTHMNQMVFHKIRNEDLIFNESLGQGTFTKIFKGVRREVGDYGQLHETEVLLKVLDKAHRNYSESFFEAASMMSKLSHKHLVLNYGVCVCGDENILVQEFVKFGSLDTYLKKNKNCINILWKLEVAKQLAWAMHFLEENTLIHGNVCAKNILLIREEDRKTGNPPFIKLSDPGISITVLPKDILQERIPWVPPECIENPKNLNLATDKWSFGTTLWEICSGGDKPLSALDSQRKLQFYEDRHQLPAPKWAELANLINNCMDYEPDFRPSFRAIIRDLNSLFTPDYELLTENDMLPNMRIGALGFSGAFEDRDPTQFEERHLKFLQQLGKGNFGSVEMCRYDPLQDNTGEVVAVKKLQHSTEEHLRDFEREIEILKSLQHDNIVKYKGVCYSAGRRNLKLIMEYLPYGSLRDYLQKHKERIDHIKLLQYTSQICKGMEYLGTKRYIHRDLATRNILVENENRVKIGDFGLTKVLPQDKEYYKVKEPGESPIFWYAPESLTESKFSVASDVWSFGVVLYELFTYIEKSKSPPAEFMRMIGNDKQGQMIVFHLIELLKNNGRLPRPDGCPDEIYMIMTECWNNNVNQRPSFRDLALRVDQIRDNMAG

[5] = molecular target: Serine/threonine-protein kinase 10 (Homo sapiens, UniProt O94804); assay: Inhibition of LOK (unknown origin)
Serine/threonine-protein kinase 10, sequence (O94804 whole entry): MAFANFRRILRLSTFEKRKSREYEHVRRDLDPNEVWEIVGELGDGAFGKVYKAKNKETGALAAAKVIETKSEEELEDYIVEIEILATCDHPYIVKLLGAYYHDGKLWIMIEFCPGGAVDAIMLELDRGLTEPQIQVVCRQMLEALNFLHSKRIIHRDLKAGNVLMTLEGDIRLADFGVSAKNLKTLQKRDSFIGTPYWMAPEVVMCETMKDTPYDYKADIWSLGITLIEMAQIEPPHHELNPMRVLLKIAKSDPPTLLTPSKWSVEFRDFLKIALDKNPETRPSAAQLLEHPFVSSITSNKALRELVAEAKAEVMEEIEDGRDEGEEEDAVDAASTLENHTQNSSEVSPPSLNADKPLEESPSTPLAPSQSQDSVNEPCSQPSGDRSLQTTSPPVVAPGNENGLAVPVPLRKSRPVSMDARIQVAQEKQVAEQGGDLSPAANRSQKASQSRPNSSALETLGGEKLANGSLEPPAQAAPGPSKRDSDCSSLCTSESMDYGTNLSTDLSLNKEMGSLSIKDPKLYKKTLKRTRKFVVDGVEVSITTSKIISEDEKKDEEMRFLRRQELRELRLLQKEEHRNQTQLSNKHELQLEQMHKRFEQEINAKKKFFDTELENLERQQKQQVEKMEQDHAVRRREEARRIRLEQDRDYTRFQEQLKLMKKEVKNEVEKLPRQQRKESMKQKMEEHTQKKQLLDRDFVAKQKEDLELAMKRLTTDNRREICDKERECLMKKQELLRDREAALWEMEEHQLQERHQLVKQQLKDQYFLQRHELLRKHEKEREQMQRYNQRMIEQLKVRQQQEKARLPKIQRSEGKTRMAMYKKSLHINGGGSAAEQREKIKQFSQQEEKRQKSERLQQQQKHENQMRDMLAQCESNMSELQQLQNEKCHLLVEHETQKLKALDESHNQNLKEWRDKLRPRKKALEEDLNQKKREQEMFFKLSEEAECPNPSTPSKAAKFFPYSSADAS

[6] = molecular target: Tyrosine-protein kinase Lyn (Homo sapiens, UniProt P07948); assay: Inhibition of Lyn (unknown origin)
Tyrosine-protein kinase Lyn, sequence (P07948 whole entry): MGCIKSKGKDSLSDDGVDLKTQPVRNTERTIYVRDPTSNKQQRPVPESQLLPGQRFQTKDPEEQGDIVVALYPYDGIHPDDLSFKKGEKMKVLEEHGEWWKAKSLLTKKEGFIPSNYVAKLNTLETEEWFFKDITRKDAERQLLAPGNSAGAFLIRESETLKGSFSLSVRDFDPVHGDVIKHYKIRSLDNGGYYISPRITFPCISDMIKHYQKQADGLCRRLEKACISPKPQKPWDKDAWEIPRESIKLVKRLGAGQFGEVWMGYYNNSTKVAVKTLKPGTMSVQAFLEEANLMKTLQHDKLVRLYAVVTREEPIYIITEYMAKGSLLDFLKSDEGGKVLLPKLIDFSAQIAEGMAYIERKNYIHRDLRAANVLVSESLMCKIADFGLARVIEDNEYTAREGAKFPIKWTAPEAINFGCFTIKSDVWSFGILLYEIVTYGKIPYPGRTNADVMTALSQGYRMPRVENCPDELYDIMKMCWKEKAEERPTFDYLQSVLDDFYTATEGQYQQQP

[7] = molecular target: Mitogen-activated protein kinase kinase kinase 9 (Homo sapiens, UniProt P80192); assay: Inhibition of MLK1 (unknown origin)
[8] = molecular target: Ribosomal protein S6 kinase alpha-5 (Homo sapiens, UniProt O75582); assay: Inhibition of MSK1 (unknown origin)
Ribosomal protein S6 kinase alpha-5, sequence (O75582 whole entry): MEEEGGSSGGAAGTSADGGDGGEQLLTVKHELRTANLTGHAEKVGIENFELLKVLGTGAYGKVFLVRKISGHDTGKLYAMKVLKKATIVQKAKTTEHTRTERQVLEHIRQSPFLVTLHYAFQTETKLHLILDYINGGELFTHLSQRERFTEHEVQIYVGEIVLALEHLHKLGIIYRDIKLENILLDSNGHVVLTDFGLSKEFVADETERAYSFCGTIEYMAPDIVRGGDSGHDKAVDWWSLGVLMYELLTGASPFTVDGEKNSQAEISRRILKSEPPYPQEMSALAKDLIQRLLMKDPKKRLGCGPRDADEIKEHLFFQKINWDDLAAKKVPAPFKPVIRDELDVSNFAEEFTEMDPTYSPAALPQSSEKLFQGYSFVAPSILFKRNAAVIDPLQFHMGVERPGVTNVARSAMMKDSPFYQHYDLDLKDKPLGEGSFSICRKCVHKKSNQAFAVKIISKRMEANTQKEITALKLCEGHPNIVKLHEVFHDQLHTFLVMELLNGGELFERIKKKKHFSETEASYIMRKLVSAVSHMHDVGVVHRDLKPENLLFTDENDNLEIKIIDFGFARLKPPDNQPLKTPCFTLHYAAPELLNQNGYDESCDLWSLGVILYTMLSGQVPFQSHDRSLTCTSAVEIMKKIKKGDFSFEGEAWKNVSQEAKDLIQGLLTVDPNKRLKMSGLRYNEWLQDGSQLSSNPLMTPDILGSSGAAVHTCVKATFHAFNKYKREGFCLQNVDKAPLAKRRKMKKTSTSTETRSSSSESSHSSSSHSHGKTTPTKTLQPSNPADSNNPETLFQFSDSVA

[9] = molecular target: Tyrosine-protein kinase ZAP-70 (Homo sapiens, UniProt P43403); assay: Inhibition of ZAP70 (unknown origin)
Tyrosine-protein kinase ZAP-70, sequence (P43403 whole entry): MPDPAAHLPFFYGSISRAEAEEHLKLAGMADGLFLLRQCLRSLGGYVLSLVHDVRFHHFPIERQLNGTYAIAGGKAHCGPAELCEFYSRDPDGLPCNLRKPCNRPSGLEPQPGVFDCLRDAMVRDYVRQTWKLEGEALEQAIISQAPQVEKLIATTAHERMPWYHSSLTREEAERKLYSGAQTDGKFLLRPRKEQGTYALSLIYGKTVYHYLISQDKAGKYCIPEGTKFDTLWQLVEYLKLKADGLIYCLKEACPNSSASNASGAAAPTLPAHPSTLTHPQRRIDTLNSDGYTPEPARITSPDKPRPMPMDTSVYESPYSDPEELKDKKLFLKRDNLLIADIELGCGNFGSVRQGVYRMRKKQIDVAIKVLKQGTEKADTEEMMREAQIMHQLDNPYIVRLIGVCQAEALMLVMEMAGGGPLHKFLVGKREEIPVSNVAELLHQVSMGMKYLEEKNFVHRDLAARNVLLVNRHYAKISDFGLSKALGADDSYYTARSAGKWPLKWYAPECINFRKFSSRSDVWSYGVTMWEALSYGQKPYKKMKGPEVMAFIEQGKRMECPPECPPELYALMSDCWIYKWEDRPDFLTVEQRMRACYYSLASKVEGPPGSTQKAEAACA

MOLM-13 [10] = assay: Antitumor activity against human MOLM-13 cells harboring FLT3 Y599_D600insFDFREYE and c-Cbl E366_Q409del mutant xenografted in mouse assessed as tumor growth inhibition at 5 mg/kg, po; type: functional; details: MOLM-13, read-out: TGI
In short: (§1)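 Human tumor xenografts in mice were dosed orally at the indicated mg/kg. Tumor volume was measured with calipers as (L×W×W)/2. %TGI = 100 × [1 − (AUC treatment/d)/(AUC vehicle/d)], using the area under the fitted tumor-growth curve per day for each dose group relative to vehicle.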

MOLM-13 [11] = assay: Antitumor activity against human MOLM-13 cells harboring FLT3 Y599_D600insFDFREYE and c-Cbl E366_Q409del mutant xenografted in mouse assessed as tumor growth inhibition at 10 mg/kg, po; type: functional; details: read-out: TGI; in short: as §1
537-mel = assay: Antitumor activity against human 537-mel cells harboring PTEN null mutation xenografted in mouse assessed as tumor growth inhibition at 2.5 mg/kg, po; type: functional; details: read-out: TGI
In short: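 Mice carrying human tumor xenografts dosed orally once daily for 21 consecutive days. Tumor volume measured by calipers as (L×W×W)/2. %TGI = 100×[1 − AUC(treatment/day)/AUC(vehicle/day)], using the area under the fitted growth curve relative to vehicle.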

A549 = assay: Antitumor activity against human A549 cells harboring KRAS G12S/LKB1Q37/SMARCA4 Q729/CDKN2A mutant xenografted in mouse assessed as tumor growth inhibition at 5 mg/kg, po; type: functional; details: read-out: TGI
In short: (§2)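 Single-agent dose ranging in human tumor xenograft mice at 2.5, 5 or 10 mg/kg oral. Tumor volume was measured by caliper as (L×W×W)/2. %TGI = 100×[1 − AUC(treatment/d)/AUC(vehicle/d)] from the fitted growth curve per dose group, relative to vehicle.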

CWR22R = assay: Antitumor activity against human 22Rv1 cells harboring PIK3CA Q546R/TP53 Q331R mutant xenografted in mouse assessed as tumor growth inhibition at 5 mg/kg, po; type: functional; details: read-out: TGI
DU-145 = assay: Antitumor activity against human DU-145 cells harboring KRAS G12V/LKB1 K178/TP53 P223L/V274F/CDKN2A/MLH1/SMARCA4/ NF1 P2472H/RB1K715 mutant xenografted in mouse assessed as tumor growth inhibition at 10 mg/kg, po; type: functional; details: read-out: TGI; in short: as §2
A2058 [12] = assay: Antiproliferative activity against human A2058 cells harboring BRAF V600E mutant assessed as reduction in cell viability incubated for 96 hrs in presence of 4-(2-(1H-indazol-4-yl)-6-((4-(methylsulfonyl)piperazin-1-yl)methyl)thieno[3,2-d]pyrimidin-4-yl)morpholine; type: functional, cell-based
NCI-H2122 = assay: Antiproliferative activity against human NCI-H2122 cells assessed as reduction in cell viability incubated for 96 hrs in presence of 4-(2-(1H-indazol-4-yl)-6-((4-(methylsulfonyl)piperazin-1-yl)methyl)thieno[3,2-d]pyrimidin-4-yl)morpholine; type: functional, cell-based
[13] = Antiproliferative activity against human Mel 928 cells assessed reduction in cell viability incubated for 4 days in presence of 4-(2-(1H-indazol-4-yl)-6-((4-(methylsulfonyl)piperazin-1-yl)methyl)thieno[3,2-d]pyrimidin-4-yl)morpholine by celltiter-glo assay; type: functional; details: time 4 day
In short: (§3)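 4-day CellTiter-Glo viability read-out on melanoma lines, cells exposed to increasing concentrations of each inhibitor alone and in combination.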

A-375 = assay: Antiproliferative activity against human A-375 cells assessed reduction in cell viability incubated for 4 days in presence of 4-(2-(1H-indazol-4-yl)-6-((4-(methylsulfonyl)piperazin-1-yl)methyl)thieno[3,2-d]pyrimidin-4-yl)morpholine by celltiter-glo assay; type: functional; details: time 4 day; in short: as §3
LOX IMVI = assay: Antiproliferative activity against human LOX IMVI cells assessed reduction in cell viability incubated for 4 days in presence of 4-(2-(1H-indazol-4-yl)-6-((4-(methylsulfonyl)piperazin-1-yl)methyl)thieno[3,2-d]pyrimidin-4-yl)morpholine by celltiter-glo assay; type: functional; details: time 4 day; in short: as §3
[14] = Antiproliferative activity against human SK-MEL-23 cells assessed reduction in cell viability incubated for 4 days in presence of 4-(2-(1H-indazol-4-yl)-6-((4-(methylsulfonyl)piperazin-1-yl)methyl)thieno[3,2-d]pyrimidin-4-yl)morpholine by celltiter-glo assay; type: functional; details: time 4 day; in short: as §3
A2058 [15] = assay: Inhibition of PI3K/MEK signaling pathway in human A2058 cells assessed as decrease in AKT phosphorylation by incubated for 24 hrs by Western blot analysis; type: cell-based
A2058 [16] = assay: Antitumor activity against human A2058 cells xenografted in mouse assessed as decrease in pS6 level at 5 mg/kg, po administered for 4 days and measured after 2 hrs in presence of 4-(2-(1H-indazol-4-yl)-6-((4-(methylsulfonyl)piperazin-1-yl)methyl)thieno[3,2-d]pyrimidin-4-yl)morpholine; type: functional, organism-based; details: time 98.0 hrs
888-mel = assay: Inhibition of AKT phosphorylation in human 888-mel cells incubated for 24 hrs in presence of 4-(2-(1H-indazol-4-yl)-6-((4-(methylsulfonyl)piperazin-1-yl)methyl)thieno[3,2-d]pyrimidin-4-yl)morpholine by immunoblotting analysis; type: cell-based
A2058 [17] = assay: Antitumor activity against human A2058 cells harboring BRAF V600E/PTEN deletion mutant xenografted in mouse assessed as suppression of ERK phosphorylation at 15 mg/kg, po administered every third day for 21 days and measured after 8 hrs post dose by western blot analysis; type: functional, organism-based; details: time 512.0 hrs
A2058 [18] = assay: Antitumor activity against human A2058 cells harboring BRAF V600E/PTEN deletion mutant xenografted in mouse assessed as suppression of AKT phosphorylation at 15 mg/kg, po administered every third day for 21 days and measured after 72 hrs post dose by Western blot analysis; type: functional, organism-based; details: time 576.0 hrs

O=C(c1ccc(F)c(F)c1Nc1ccc(I)cc1F)N1CC(O)([C@@H]2CCCCN2)C1 [COBIMETINIB]
IC50 [1]: > 10 µM
IC50 [2]: > 10 µM
IC50 [3]: > 10 µM
IC50 [4]: > 10 µM
IC50 [5]: > 10 µM
IC50 [6]: > 10 µM
IC50 [7]: > 10 µM
IC50 [8]: > 10 µM
IC50 [9]: > 10 µM
inhibition in vivo at 5 mg/kg (MOLM-13 [10]): -6%
inhibition in vivo at 10 mg/kg (MOLM-13 [11]): 36%
inhibition in vivo at 2.5 mg/kg (537-mel): 69%
inhibition in vivo at 5 mg/kg (A549): 51.4%
inhibition in vivo at 5 mg/kg (CWR22R): 106%
inhibition in vivo at 10 mg/kg (DU-145): 77%
Activity (A2058 [12]): inactive
Activity (NCI-H2122): inactive
Activity [13]: 60%
Activity (A-375): 60%
Activity (LOX IMVI): 60%
Activity [14]: 60%
inhibition (A2058 [15]): Active
Activity (A2058 [16]): Active
inhibition (888-mel): Active
Activity (A2058 [17]): Active
Activity (A2058 [18]): Active
